Laboratory results: ChEMBL document CHEMBL1131301, “Tyrosine kinase inhibitors. 14. Structure-activity relationships for methylamino-substituted derivatives of 4-[(3-bromophenyl)amino]-6-(methylamino)-pyrido[3,4-d]pyrimidine (PD 158780), a potent and specific inhibitor of the tyrosine kinase activity of receptors for the EGF family of growth factors” (J Med Chem, 1998)
In brackets after ≈: the same amount, converted by molar mass.

Tests used:
[1] = molecular target: T1, Epidermal growth factor receptor (Homo sapiens, UniProt P00533); test: Inhibition of autophosphorylation of epidermal growth factor receptor in A431 cells in culture
T1 sequence (P00533 whole entry): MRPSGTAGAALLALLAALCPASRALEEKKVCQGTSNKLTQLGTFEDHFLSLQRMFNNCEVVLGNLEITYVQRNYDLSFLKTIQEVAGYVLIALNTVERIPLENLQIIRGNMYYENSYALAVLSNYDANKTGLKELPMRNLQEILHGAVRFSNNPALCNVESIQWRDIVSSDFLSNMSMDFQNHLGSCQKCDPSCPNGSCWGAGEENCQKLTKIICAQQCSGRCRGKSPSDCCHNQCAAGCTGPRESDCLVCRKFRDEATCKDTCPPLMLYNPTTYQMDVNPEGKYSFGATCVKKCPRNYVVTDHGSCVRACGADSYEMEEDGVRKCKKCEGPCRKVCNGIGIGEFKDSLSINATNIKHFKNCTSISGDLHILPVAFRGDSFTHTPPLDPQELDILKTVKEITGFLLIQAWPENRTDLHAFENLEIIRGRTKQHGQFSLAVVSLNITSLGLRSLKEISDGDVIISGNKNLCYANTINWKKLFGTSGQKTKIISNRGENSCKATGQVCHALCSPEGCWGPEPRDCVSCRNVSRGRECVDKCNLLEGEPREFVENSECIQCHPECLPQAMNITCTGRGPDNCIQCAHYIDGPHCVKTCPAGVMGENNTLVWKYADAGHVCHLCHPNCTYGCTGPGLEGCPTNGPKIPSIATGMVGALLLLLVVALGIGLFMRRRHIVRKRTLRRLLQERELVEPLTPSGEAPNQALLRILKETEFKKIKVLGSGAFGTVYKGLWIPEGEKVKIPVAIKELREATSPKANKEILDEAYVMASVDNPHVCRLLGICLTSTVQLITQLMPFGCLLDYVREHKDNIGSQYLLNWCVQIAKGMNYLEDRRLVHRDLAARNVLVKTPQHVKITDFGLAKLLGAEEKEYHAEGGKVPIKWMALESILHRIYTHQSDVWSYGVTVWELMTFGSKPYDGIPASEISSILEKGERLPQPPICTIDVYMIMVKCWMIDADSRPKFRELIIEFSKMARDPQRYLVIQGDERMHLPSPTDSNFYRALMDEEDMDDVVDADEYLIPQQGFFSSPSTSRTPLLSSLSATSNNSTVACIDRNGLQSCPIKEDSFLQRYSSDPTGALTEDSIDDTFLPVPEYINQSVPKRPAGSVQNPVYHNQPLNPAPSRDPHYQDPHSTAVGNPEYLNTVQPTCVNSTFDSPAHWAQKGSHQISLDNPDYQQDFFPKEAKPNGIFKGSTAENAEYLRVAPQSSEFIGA

[2] = molecular target: T1, Epidermal growth factor receptor; test: (§1) Inhibition of tyrosine/glutamic acid copolymer phosphorylation by epidermal growth factor receptor prepared of human A431
Mus musculus [3] = test: Difference in days for treated (T) and control (C) EGFR tumor fragments to reach 750 mg in mice at 38 mg/kg ip dose, administration days 1-15; type: functional; details: route intraperitoneal
Mus musculus [4] = test: Weight change of EGFR tumor bearing mice at 38 mg/kg ip dose, days 1-15 administration; type: functional; details: route intraperitoneal
Mus musculus [5] = test: Ratio of the median treated EGFR tumor mass (mg)/median control mass*100% in mice at 38 mg/kg dose, ip b.i.d. days 1-15 administration; type: functional; details: route intraperitoneal
How it was run: (§2)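 Nude mice (NCr nu/nu, 18-22 g) were randomized and implanted sc with tumor fragments in the right axilla on day 0. Tumor lines were A431 epidermoid, NIH 3T3 fibroblasts transfected with human EGFR, and MCF-7 breast. Dosing was ip or oral, by average cage weight, with 6 mice/dose group. Vehicle was 6% dimethylacetamide/94% 50 mM sodium lactate pH 4.0 (suspension), or isethionate salt in water.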

[6] = Aqueous solubility ([…] degree C); type: physicochemical; details: for solubility: water, read-out: S
[7] = molecular target: T1, Epidermal growth factor receptor; test: Inhibit of phosphorylation of a tyrosine/glutamic acid copolymer by epidermal growth factor receptor prepared from human A431 carcinoma cell vesicles by immunoaffinity chromatography.
[8] = molecular target: T1, Epidermal growth factor receptor; test: Inhibition of EGF-dependent autophosphorylation of EGF-R in A431 cells
[9] = molecular target: T1, Epidermal growth factor receptor; test: as §1; remark: listed apart in the source
[10] = molecular target: Fibroblast growth factor receptor (Homo sapiens, UniProt P22607+P11362+P22455+P21802); test: Inhibition of fibroblast growth factor receptor(FGFR); type: functional
Insulin receptor = Insulin receptor (Homo sapiens, UniProt P06213); test: Inhibition of insulin receptor(IR); type: functional
Insulin receptor, sequence (P06213 28-758 limits assumed): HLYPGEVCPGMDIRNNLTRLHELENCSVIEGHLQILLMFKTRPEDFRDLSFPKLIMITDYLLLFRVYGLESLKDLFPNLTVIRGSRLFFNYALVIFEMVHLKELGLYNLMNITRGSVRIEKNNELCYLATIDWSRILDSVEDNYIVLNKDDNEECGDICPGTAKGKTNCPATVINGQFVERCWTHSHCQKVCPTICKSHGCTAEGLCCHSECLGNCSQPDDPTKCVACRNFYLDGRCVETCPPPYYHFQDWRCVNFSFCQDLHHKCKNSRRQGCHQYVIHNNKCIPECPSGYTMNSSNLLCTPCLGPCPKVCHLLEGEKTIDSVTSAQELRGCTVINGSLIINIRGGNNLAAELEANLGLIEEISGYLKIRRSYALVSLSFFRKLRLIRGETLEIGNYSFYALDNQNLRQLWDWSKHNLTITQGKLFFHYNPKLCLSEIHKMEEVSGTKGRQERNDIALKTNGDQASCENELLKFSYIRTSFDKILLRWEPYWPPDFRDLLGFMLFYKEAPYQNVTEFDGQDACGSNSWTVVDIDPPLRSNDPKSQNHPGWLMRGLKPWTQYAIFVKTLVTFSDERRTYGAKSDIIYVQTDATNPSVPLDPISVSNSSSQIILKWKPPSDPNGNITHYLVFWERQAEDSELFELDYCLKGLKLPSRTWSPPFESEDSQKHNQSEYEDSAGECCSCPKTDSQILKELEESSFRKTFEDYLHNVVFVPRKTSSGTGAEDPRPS
Insulin receptor, sequence (P06213 763-1382 limits assumed): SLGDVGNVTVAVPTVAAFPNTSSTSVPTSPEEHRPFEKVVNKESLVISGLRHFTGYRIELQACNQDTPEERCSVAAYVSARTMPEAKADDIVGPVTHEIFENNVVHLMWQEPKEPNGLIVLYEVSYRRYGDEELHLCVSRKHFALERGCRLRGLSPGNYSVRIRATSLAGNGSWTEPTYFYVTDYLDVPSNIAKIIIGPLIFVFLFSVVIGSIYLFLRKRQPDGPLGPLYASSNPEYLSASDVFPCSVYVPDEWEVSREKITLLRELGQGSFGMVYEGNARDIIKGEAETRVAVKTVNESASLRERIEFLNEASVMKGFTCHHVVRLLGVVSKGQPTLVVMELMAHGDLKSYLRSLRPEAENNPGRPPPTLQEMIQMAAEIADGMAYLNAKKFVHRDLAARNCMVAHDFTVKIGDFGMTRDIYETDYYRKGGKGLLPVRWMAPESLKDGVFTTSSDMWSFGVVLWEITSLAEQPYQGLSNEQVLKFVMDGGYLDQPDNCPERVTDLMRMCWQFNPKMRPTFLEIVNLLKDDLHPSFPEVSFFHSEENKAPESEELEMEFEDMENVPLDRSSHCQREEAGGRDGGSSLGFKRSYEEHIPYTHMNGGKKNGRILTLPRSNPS

[11] = molecular target: Receptor tyrosine-protein kinase erbB-2 (Homo sapiens, UniProt P04626); test: Inhibition of heregulin-dependent autophosphorylation of ErbB2 receptor in MDA-MB-453 cells; type: functional, cell-based
Receptor tyrosine-protein kinase erbB-2, sequence (P04626 whole entry, the tested form may be a part): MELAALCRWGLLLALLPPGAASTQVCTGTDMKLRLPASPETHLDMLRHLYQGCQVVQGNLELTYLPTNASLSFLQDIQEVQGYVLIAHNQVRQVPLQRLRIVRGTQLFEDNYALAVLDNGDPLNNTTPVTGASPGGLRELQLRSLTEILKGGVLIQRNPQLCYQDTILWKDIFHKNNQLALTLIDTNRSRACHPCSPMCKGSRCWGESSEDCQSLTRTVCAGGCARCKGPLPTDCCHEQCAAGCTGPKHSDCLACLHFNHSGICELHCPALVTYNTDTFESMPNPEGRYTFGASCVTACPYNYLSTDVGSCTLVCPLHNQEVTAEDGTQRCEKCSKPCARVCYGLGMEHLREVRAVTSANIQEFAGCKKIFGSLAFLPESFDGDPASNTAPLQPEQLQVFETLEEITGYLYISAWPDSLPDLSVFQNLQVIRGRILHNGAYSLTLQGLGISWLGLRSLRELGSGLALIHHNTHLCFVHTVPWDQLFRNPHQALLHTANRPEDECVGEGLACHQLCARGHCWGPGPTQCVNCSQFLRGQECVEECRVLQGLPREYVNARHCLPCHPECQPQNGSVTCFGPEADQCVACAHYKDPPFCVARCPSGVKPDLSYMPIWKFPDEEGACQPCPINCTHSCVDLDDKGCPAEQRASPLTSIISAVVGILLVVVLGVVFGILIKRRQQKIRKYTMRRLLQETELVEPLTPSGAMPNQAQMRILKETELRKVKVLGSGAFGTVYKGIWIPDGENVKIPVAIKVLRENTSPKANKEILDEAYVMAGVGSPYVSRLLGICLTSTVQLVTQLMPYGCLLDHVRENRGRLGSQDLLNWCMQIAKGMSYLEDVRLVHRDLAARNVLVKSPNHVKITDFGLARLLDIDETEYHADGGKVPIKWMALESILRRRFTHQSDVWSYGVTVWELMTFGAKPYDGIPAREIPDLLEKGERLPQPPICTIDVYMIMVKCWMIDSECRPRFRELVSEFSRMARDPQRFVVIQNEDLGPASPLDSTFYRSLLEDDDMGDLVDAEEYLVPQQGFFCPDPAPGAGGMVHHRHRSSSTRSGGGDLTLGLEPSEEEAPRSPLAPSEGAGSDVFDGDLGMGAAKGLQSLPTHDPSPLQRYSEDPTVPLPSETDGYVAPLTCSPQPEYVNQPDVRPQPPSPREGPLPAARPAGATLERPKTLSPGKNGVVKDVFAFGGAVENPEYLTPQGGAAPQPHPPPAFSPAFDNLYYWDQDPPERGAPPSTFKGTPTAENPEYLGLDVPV

Mus musculus [12] = test: Difference in days for treated (T) and control (C) EGFR tumor fragments to reach 750 mg in mice at 200 mg/kg peroral dose, administration days 1-15; type: functional; details: route oral
Mus musculus [13] = test: Difference in days for treated (T) and control (C) EGFR tumor fragments to reach 750 mg in mice at 25 mg/kg ip dose, administration days 1-15; type: functional; details: route intraperitoneal
MCF7 [14] = test: Difference in days for treated (T) and control (C) MCF-7 tumor fragments to reach 750 mg in mice at 25 mg/kg ip dose, administration days 1-15; type: functional; details: route intraperitoneal
A-431 [15] = test: Ratio of treated and control A431 median tumor mass*100% in mice at 25 mg/kg peroral dose, days 7-21 administration; type: functional; details: route intraperitoneal, in the assay text read “intraperitoneal” for “peroral”; how it was run: as §2
Mus musculus [16] = test: Ratio of treated and control EGFR median tumor mass*100% in mice at 200 mg/kg peroral dose, days 1-15 administration; type: functional; details: route oral; how it was run: as §2
Mus musculus [17] = test: Ratio of treated and control EGFR median tumor mass*100% in mice at 25 mg/kg ip dose, days 1-15 administration; type: functional; details: route intraperitoneal; how it was run: as §2
MCF7 [18] = test: Ratio of treated and control MCF-7 median tumor mass*100% in mice at 25 mg/kg ip dose, days 1-15 administration; type: functional; details: route intraperitoneal; how it was run: as §2
Mus musculus [19] = test: Net reduction in EGFR tumor burden between the first and last treatments in mice at 25 mg/kg ip dose, days 1-15 administration; type: functional; details: route intraperitoneal
How it was run: (§3)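 NCr nu/nu nude mice (18-22 g) were randomized and implanted sc with A431 epidermoid, human-EGFR-transfected NIH 3T3 fibroblast, or MCF-7 breast tumor fragments in the right axilla on day 0. Dosing was ip or oral, by average cage weight, with 6 mice per dose group. Log net cell kill is the net reduction in tumor burden between the first and last treatments.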

MCF7 [20] = test: Net reduction in MCF-7 tumor burden between the first and last treatments in mice at 25 mg/kg ip dose, days 1-15 administration; type: functional; details: route intraperitoneal; how it was run: as §3
MCF7 [21] = test: Weight change in MCF-7 tumor bearing mice at 25 mg/kg ip dose, days 1-15 administration; type: functional; details: route intraperitoneal
A-431 [22] = test: Weight change in A431 tumor bearing mice at 25 mg/kg ip dose, days 7-21 administration; type: functional; details: route intraperitoneal
Mus musculus [23] = test: Weight change of EGFR tumor bearing mice at 200 mg/kg peroral dose, days 1-15 administration; type: functional, organism-based; parameters: dose 200 mg/kg
Mus musculus [24] = test: Weight change of EGFR tumor bearing mice at 25 mg/kg ip dose, days 1-15 administration; type: functional; details: route intraperitoneal
[25] = Inhibition of Platelet-derived growth factor receptor (PDGFR); type: functional
[26] = molecular target: Proto-oncogene tyrosine-protein kinase Src (Homo sapiens, UniProt P12931); test: Inhibition of c-Src tyrosine kinase; type: functional
Proto-oncogene tyrosine-protein kinase Src, sequence (P12931 2-536 limits assumed): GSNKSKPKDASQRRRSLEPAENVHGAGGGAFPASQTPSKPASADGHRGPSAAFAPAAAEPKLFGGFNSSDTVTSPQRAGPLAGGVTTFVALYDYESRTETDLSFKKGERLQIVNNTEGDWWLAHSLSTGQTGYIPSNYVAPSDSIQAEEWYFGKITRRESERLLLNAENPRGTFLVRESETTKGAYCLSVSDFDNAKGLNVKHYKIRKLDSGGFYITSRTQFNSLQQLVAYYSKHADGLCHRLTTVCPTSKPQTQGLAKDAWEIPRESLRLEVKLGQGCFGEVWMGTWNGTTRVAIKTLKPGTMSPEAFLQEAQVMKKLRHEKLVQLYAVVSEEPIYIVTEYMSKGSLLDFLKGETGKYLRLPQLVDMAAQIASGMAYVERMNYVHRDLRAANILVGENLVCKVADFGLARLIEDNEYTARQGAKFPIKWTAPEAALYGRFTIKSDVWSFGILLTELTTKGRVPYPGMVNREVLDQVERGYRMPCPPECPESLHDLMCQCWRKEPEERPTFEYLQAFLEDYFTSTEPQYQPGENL

Mus musculus [27] = test: Log net cell kill of A431 tumor bearing mice at 25 mg/kg intraperitoneal dose, days 7-21 administration
A-431 [28] = test: Difference in days for treated (T) and control (C) A431 tumor fragments to reach 750 mg in mice at 25 mg/kg intraperitoneal dose, administration days 7-21

SMILES: CNc1cc2c(Nc3cccc(C)c3)ncnc2cn1
- IC50 [1]: 23 nM
- IC50 [2]: 0.45 nM
- T-C (Mus musculus [3]): 2 days
- Weight change (Mus musculus [4]): -0.9 g
- T/C (Mus musculus [5]): 68%

SMILES: OCCN(CCO)CCCNc1cc2c(Nc3cccc(Br)c3)ncnc2cn1
- IC50 [1]: 230 nM
- solubility [6]: 20 mM (≈ 9.23 mg/mL)
- IC50 [7]: 0.35 nM

SMILES: Brc1cccc(Nc2ncnc3cnc(NCc4cccnc4)cc23)c1
- IC50 [1]: 13 nM
- solubility [6]: 12 mM (≈ 4.89 mg/mL)
- IC50 [7]: 1.5 nM

SMILES: Cc1cccc(Nc2ncnc3cnc(N(C)C)cc23)c1
- solubility [6]: 0.02 mM (≈ 0.00559 mg/mL)
- IC50 [7]: 2.8 nM

SMILES: CN(C)CCN(C)c1cc2c(Nc3cccc(Br)c3)ncnc2cn1
- solubility [6]: 39 mM (≈ 15.7 mg/mL)

SMILES: Cc1cccc(Nc2ncnc3cnc(N)cc23)c1
- solubility [6]: 0.4 mM (≈ 0.101 mg/mL)
- IC50 [7]: 3.1 nM

SMILES: CNc1cc2c(Nc3cccc(Cl)c3)ncnc2cn1
- IC50 [7]: 0.19 nM

SMILES: CN(C)CCCCNc1cc2c(Nc3cccc(Br)c3)ncnc2cn1
- IC50 [1]: 19 nM
- solubility [6]: 38 mM (≈ 15.8 mg/mL)
- IC50 [7]: 1.8 nM

SMILES: CN(CC(=O)O)c1cc2c(Nc3cccc(Br)c3)ncnc2cn1
- solubility [6]: 44 mM (≈ 17.1 mg/mL)
- IC50 [7]: 0.44 nM

SMILES: Brc1cccc(Nc2ncnc3cnc(NCCCN4CCOCC4)cc23)c1
- IC50 [1]: 5.9 nM
- S ([6]; buffer): > 44 mM
- IC50 [7]: 1 nM

SMILES: O=C(O)CCNc1cc2c(Nc3cccc(Br)c3)ncnc2cn1
- IC50 [1]: 449 nM
- solubility [6]: 38 mM (≈ 14.8 mg/mL)
- IC50 [7]: 0.27 nM

SMILES: CN(C)CCCNc1cc2c(Nc3cccc(Br)c3)ncnc2cn1
- IC50 [1]: 16 nM
- solubility [6]: 30 mM (≈ 12 mg/mL)
- IC50 [7]: 1.2 nM

SMILES: OCC(O)CNc1cc2c(Nc3cccc(Br)c3)ncnc2cn1 (stereo not given)
- solubility [6]: 0.21 mM (≈ 0.082 mg/mL)
- IC50 [7]: 0.18 nM

SMILES: CCN(CC)CC(O)CNc1cc2c(Nc3cccc(Br)c3)ncnc2cn1 (stereo not given)
- IC50 [8]: 28 nM
- IC50 [1]: 28 nM
- solubility [6]: 36 mM (≈ 16 mg/mL)
- IC50 [9]: 4.6 nM
- IC50 [2]: 4.6 nM
- IC50 [10]: > 50 µM
- IC50 (Insulin receptor): > 50 µM
- IC50 [11]: 1100 nM
- T-C (Mus musculus [12]): 0 days
- T-C (Mus musculus [13]): 5 days
- T-C (MCF7 [14]): 3.3 days
- T/C (A-431 [15]): 62%
- T/C (Mus musculus [16]): 94%
- T/C (Mus musculus [17]): 44%
- T/C (MCF7 [18]): 77%
- Net cell kill (Mus musculus [19]): -0.9 log10
- Net cell kill (MCF7 [20]): -0.6 log10
- Weight change (MCF7 [21]): -0.3 g
- Weight change (A-431 [22]): -0.7 g
- Weight change (Mus musculus [23]): Weight gain
- Weight change (Mus musculus [24]): -0.9 g
- IC50 [25]: > 50 µM
- IC50 [26]: > 50 µM
- Log net cell kill (Mus musculus [27]): -0.5 log10
- T-C (A-431 [28]): 5 days

SMILES: CN(C)c1cc2c(Nc3cccc(Br)c3)ncnc2cn1
- solubility [6]: 0.06 mM (≈ 0.0207 mg/mL)

SMILES: CN1CCN(NCCCNc2cc3c(Nc4cccc(Br)c4)ncnc3cn2)CC1
- solubility [6]: 32 mM (≈ 15.1 mg/mL)
